Results from PMC3064745 (Immunity, 2011).
Where two headings read alike, the source gives them in different places.

Assays:
NKT cells [1] = experiment: IFN-γ production by NKT cells, intracellular cytokine staining; format: cell-based, mouse; conditions: 100 ng/ml, 8h stimulation, ICS
Method in brief: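 NKT-enriched thymocytes were cultured for 8h with Jα18−/− splenocytes pulsed with 100 ng/ml glycolipid, with GolgiStop for the last 4h. Cells were surface stained, fixed, permeabilised and stained with anti-IFN-γ. Readout was percent IFN-γ⁺ among α-GalCer-CD1d tetramer⁺ cells. Data representative of 4 experiments.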

Vβ7+ NKT cells = experiment: Vβ usage of NKT cells after 3 days of in vitro proliferation; format: cell-based, mouse; conditions: Vβ usage by cell division peak
Method in brief: (§1)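 Jα18−/− mouse splenocytes were pulsed overnight with glycolipid plus IL-2 (100 U/ml), then spun through FCS and resuspended to remove excess lipid. Thymocytes were NKT-enriched by complement depletion of anti-HSA/anti-CD8-labelled cells, cleared of dead cells by gradient, and labelled with CFSE […] for 10 min at 37C. Cells were co-cultured at 2:1 splenocytes:thymocytes for 72h.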

NKT cells [2] = format: cell-based, mouse; conditions: 3 d culture
Method in brief: as §1

NKT cells [3] = experiment: Cytokines in culture supernatant, cytometric bead array; format: cell-based, mouse; conditions: 100 ng/ml, 8h stimulation
mouse Vβ8.2 NKT TCR = mouse Vβ8.2 NKT TCR (Mus musculus, UniProt P11609+Z9CWY5XBV8); experiment: Surface plasmon resonance of NKT TCR binding to CD1d-AGL complexes
Chain of mouse Vβ8.2 NKT TCR (P11609 whole entry, looked up, other chains not shown): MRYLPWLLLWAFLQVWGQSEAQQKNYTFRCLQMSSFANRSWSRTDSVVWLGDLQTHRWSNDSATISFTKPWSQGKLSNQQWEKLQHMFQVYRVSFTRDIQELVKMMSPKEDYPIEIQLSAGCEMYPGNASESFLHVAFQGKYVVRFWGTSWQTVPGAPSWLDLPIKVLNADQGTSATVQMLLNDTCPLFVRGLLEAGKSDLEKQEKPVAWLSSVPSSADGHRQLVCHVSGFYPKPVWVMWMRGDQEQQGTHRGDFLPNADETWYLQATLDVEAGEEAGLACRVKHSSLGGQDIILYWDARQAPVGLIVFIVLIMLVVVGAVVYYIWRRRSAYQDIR
Method in brief: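 SPR used soluble mouse NKT TCR (Vα14-Jα18; Vβ8.2) injected over streptavidin-immobilised mouse CD1d loaded with glycolipid, with a reference cell of unloaded CD1d. KD was derived from equilibrium responses. Kinetic rate constants were also fitted, with t1/2 determined from the interactions.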

NKT cells [4] = conditions: ICS at 2 and 6 hours after in vivo challenge, compared to α-GalCer; ref Sullivan et al 2010; cited from earlier work
[5] = Serum cytokines after in vivo treatment; conditions: 20h after in vivo treatment, compared to C20:2 and OCH

Row | Compound | IFN-γ producing NKT cells (NKT cells [1]) | bias toward Vβ7 proliferation (Vβ7+ NKT cells) | NKT cell proliferation (NKT cells [2]; 1 ng/ml glycolipid) | NKT cell proliferation (NKT cells [2]; 100 ng/ml glycolipid) | Th2 bias of cytokine production (NKT cells [3]) | further results
1 | CCCCCCCCCCCCCCCCCCCCCCCCCC(=O)N[C@@H](CO[C@H]1O[C@H](CO)C[C@H](O)[C@H]1O)[C@H](O)CCCCCCCCCCCCCCC [4′,4″-deoxy-α-GalCer] | less potent inducers of IFN-γ production | showed a Vβ7 bias |  |  |  | 
2 | CCCCCCCCCCCCCCCCCCCCCCCCCC(=O)N[C@@H](CO[C@H]1O[C@H](CO)C[C@H](O)[C@H]1O)[C@H](O)[C@H](O)CCCCCCCCCCCCCC [4′-deoxy-α-GalCer] | less potent inducers of IFN-γ production | showed a Vβ7 bias |  |  |  | 
3 | CCCCC/C=C\C/C=C\CCCCCCCCCC(=O)N[C@@H](CO[C@H]1O[C@H](CO)[C@H](O)[C@H](O)[C@H]1O)[C@H](O)[C@H](O)CCCCCCCCCCCCCC [C20:2] | highest percentages of IFN-γ producing NKT cells |  | barely induced NKT cell proliferation | able to induce proliferation | not apparent | 
4 | CCCCCCCCCCCCCCCCCCCCCCCC(=O)N[C@@H](COC1OC(CO)C(O)C(O)C1O)[C@H](O)[C@H](O)CCCCC (stereo partly shown) [OCH, reference compound] | highest percentages of IFN-γ producing NKT cells | loss of Vβ7^+ NKT cells with each progressive division cycle | consistently weaker in comparison to the non-truncated AGLs |  | not apparent | t1/2 life of the interaction, comparison in words (mouse Vβ8.2 NKT TCR): markedly longer half life when compared to that of the 3′,4″-deoxy AGL; affinity relative to the NKT TCR-CD1d-α-GalCer interaction (mouse Vβ8.2 NKT TCR; compared with the α-GalCer positive control): approximately 20%; effect on kinetic rate constants (ka, kd) (mouse Vβ8.2 NKT TCR; compared with α-GalCer, in words): impacted negatively on the association constant; Th2 bias of NKT cell cytokine production (NKT cells [4]): fails to reveal a Th2 bias
5 | CCCCCCCCCCCCCCCCCCCCCCCCCC(=O)N[C@@H](CO[C@H]1O[C@H](CO)[C@H](O)[C@H](O)[C@H]1O)[C@H](O)[C@H](O)CCCCCCCCCCCCCC [α-GalCer, α-galactosylceramide] | highest percentages of IFN-γ producing NKT cells |  |  |  |  | Kd (mouse Vβ8.2 NKT TCR): ~59 nM; t1/2 life of the interaction (mouse Vβ8.2 NKT TCR; NKT TCR-CD1d-glycolipid interaction): approximately 20 s; serum IFN-γ response [5]: more sustained IFN-γ response at 20h
6 | CCCCC/C=C\C/C=C\CCCCCCCCCC(=O)N[C@@H](CO[C@H]1O[C@H](CO)[C@@H](O)[C@H](O)[C@H]1O)[C@H](O)[C@H](O)CCCCCCCCCCCCCC [α-GlcCer (C20:2)] | least IFN-γ production of all | showed a Vβ7 bias | barely induced NKT cell proliferation | able to induce proliferation |  | bias toward Vβ7 proliferation (Vβ7+ NKT cells; listed as α-GlcCer): progressively enriched with each division cycle
